Screening results (PubChem)
ROCK2 blocker = inhibitors of human ROCK2 kinase, primary screen, biochemical, high-throughput, luminescence; Rho-associated protein kinase 2 (Homo sapiens), O75116; actives 0.35% (n = 60,000); inhibition, % at 6 µM; purified ROCK2, Kinase-Glo ATP depletion luminescence; AID 604, 2007;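 active means inhibition above the screen-wide mean inhibition plus 3 SD, cut at about 18% in these data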;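 further: plate controls were DMSO wells for no effect and Y-27632 control wells after no-enzyme background subtraction for full effect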
Hsp90 inh = tumor Hsp90 inhibitors, primary screen, cell lysate, fluorescence polarization, NCI-N417 lysate. Heat shock protein HSP 90-alpha (Homo sapiens), P07900. Cy3B-geldanamycin FP displacement. inhibition, % at 30 µM. actives 0.35% (n = 64,000);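 active means inhibition above 50%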;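 further: 0% = tracer plus lysate wells and 100% = tracer alone without lysate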
HEK293 NFkB inh = inhibitors of PMA/ionomycin-induced NF-kB reporter, primary screen, antigen receptor NF-kB inhibitor project, cell-based, HEK-293 luciferase reporter, luminescence | HEK-293 NF-kB luciferase reporter | inhibition, % at 3 µM | actives 0.21% (n = 62,000) | AID 465, 2006;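 active means inhibition above the mean of all tested compounds plus 3 SD, cut at about 40% in these data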;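 further: 0% = stimulated DMSO wells and 100% = 10 µM reference inhibitor 5653914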
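System – HEK-293 cells with stable firefly luciferase reporter driven by four HIV NF-kB elements · Doses – one dose, 3 µM · Schedule – 1 h compound pre-incubation, 16 h PMA/ionomycin at 37 °C · Technique – luminescence from luciferase substrate reagent · Measure – percent inhibition normalized per plate to DMSO and reference-inhibitor controls · Replicates – tested once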
JNK3 blocker = JNK3 kinase activity inhibitors, primary screen, biochemical, human, purified enzyme; Mitogen-activated protein kinase 10 (Homo sapiens), P53779; AID 746, 2007; inhibition, % at 8 µM; HTS; actives 0.61% (n = 60,000); in the data active means inhibition above about 17%;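 further: 0% = DMSO and 100% = reference inhibitor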
PKA inh = inhibitors of human PKA kinase activity, primary screen, biochemical, ATP-depletion luminescence, Kemptide substrate; actives 0.1% (n = 65,000); PKA Kemptide phosphorylation, Kinase-Glo ATP luminescence; cAMP-dependent protein kinase catalytic subunit alpha (Homo sapiens), P17612; AID 524, 2006; inhibition, % at 6 µM;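 active means inhibition above the screen-wide mean inhibition plus 3 SD, cut at about 21% in these data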
TNAP act mid DEA = human TNAP enzyme activators, primary screen, biochemical, luminescent, intermediate phosphate acceptor level; purified TNAP, CDP-star luminescence, 100 mM DEA, 30 min; stronger effect = higher value; scale: 0 levamisole-inhibited, 1 vehicle-only enzyme; 64,000 tested, under 10 active; AID 813, 2007; activation factor at 20 µM; Alkaline phosphatase, tissue-nonspecific isozyme (Homo sapiens), P05186;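 active means activation factor of at least 2 at 20 µM, relative to controls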
Target sequence (P05186 whole entry, looked up): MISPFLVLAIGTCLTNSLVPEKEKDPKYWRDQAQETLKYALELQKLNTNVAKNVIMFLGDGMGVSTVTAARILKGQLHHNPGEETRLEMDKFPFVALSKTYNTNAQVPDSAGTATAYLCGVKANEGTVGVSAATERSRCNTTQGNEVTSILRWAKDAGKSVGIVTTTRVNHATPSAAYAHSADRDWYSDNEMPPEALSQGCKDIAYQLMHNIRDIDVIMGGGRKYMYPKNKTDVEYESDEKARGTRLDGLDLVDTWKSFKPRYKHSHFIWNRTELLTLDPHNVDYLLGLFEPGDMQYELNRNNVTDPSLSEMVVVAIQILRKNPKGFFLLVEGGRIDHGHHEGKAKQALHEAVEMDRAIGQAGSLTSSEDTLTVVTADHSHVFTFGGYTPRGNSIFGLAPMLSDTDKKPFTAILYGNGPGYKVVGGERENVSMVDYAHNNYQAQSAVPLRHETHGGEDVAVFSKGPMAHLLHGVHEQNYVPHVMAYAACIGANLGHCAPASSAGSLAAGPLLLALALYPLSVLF
An asterisk follows results filed as active; . = not tested or not shown. Hits are enriched below; roughly 0.94% of the tested compounds scored in any of these assays.

SMILES	ROCK2 blocker	Hsp90 inh	HEK293 NFkB inh	JNK3 blocker	PKA inh	TNAP act mid DEA
Oc1ccc(-c2nc(-c3ccc(O)c(O)c3)cs2)cc1	2	99*	18	-1	0	0.8
CCOc1ccc(Nc2cc(C)nc(-n3nc(C)cc3C)n2)cc1	7	-1	19	2	3	1
CCOc1ccc(C2C(C(=O)c3ccco3)=C(O)C(=O)N2CCCn2ccnc2)cc1 (stereo not drawn)	4	-5	10	-1	12	0.9
O=C(CN1C(=O)CCC1=O)Nc1nc(-c2ccccn2)cs1	4	-4	2	-4	6	15*
Cc1ccc(-c2nsc3c(N4CCC(C(N)=O)CC4)ncnc23)cc1	3	-3	42*	2	7	0.9
Oc1cc(O)cc(/C=C/c2ccc(O)c(O)c2)c1	.	108*	.	.	.	.
CCCCc1ccc(S(=O)(=O)Nc2cc(OC)cc3cccnc23)cc1	.	-5	.	.	.	.
CC(=O)Nc1nonc1NC(C)=O	-8	4	-2	-14	-8	1
O=C1C(C=Nc2ccccc2O)=C(O)c2ccccc21	4	7	11	35*	8	0.9
CC(=O)c1sc(NC(=O)C2COc3ccccc3O2)nc1C (stereo not drawn)	4	-2	-12	9	-2	0.9
CCOC(=O)C1=C(C)NC(=O)NC1c1ccc2c(c1)OCCO2 (stereo not drawn)	1	-6	18	6	16	0.9
O=C(c1cccs1)N(Cc1ccco1)C1CCS(=O)(=O)C1 (stereo not drawn)	-5	-5	16	-11	-2	1
Cc1cccc(/N=C/c2c(O)[nH]c3ccccc23)n1	5	0	-16	30*	6	0.8
Nc1ccc(-n2c(N)c(C(=O)NCc3ccc4c(c3)OCO4)c3nc4ccccc4nc32)cc1	3	-8	12	21*	0	0.9
Nc1nc(-c2ccccc2)nn1C(=O)Cc1ccccc1	-11	-2	19	1	2	0.8
CCOc1ccc(/C(O)=C2\C(=O)C(=O)N(c3cc(C)on3)C2c2ccccc2OC)cc1 (stereo not drawn)	3	-1	13	21*	5	0.9
CCOC(=O)c1ccc(Cn2cnc3ccccc3c2=O)cc1	2	-4	-4	39*	7	0.8
CC(=O)CCc1c(C)[nH]c2ccccc2c1=O	2	82*	9	0	-3	0.9
COc1ccc(CC(=O)NCc2ccccc2)cc1S(=O)(=O)N1CCOCC1	2	-3	3	5	3	0.9
CCCC(=O)NCCc1c2n(c3ccc(OC)cc13)CCCc1ccccc1-2	.	-2	.	.	.	.
N=c1ccn2c(n1)OC1[C@@H](O)[C@@H](CO)O[C@H]12 (stereo partly drawn)	.	-4	.	.	.	.
N#C/C(=C\c1ccc(O)c(O)c1)C(=O)Nc1ccccc1	.	83*	.	.	.	.
CCN(CC)c1ccc2cc(-c3nc4ccccc4[nH]3)c(=O)oc2c1	1	-8	3	1	-1	1.4
CCc1ccc(-c2nnn(CCC(=O)OC)n2)cc1	4	103*	32	-6	7	0.9
CN(c1ccccc1)S(=O)(=O)c1ccc(C(=O)Nc2nccs2)cc1	5	-2	-2	-7	8	0.9
SMILES	ROCK2 blocker	Hsp90 inh	HEK293 NFkB inh	JNK3 blocker	PKA inh	TNAP act mid DEA
CCSc1nnc(Cc2cc(=O)[nH]c(=O)[nH]2)n1-c1cc(C)ccc1C	0	-3	1	4	0	0.9
CCOc1ccc(NC(=O)CN2C(=O)C3CCCN3C2=O)cc1 (stereo not drawn)	-8	-1	12	17*	1	0.9
COc1cc(C(=O)NCC2CCCO2)ccc1OCc1c(C)noc1C (stereo not drawn)	.	.	26	.	10	0.9
CN(C)c1ccc(N=Cc2nc(-c3ccccc3)oc2O)cc1	1	54*	21	-4	0	0.8
COc1cc(C(=O)Nc2nccs2)ccc1OCc1c(C)noc1C	3	-4	5	21*	5	0.9
CCn1nnc(NC(=O)COc2cc(C)ccc2C(C)C)n1	6	72*	-7	5	11	0.9
COc1cccc(/C=N/n2c(C)nc3ccccc3c2=O)c1O	-7	-1	-6	3	11	1
O=C(Cn1cnc2ccccc2c1=O)NCCC(=O)Nc1ccc2c(c1)OCCO2	3	86*	1	4	-8	0.9
Cc1ccc(O)c(N=CC2=C(O)c3ccccc3C2=O)c1	-2	26	0	15	3	0.8
CCOC(=O)CNC(=O)c1ccc2[nH]c3c(c2c1)CCCC3	6	-3	5	-12	5	1
COc1ccc(-n2nc3c(c2NC(=O)c2ccc(Br)cc2)CS(=O)C3)cc1 (stereo not drawn)	3	55*	10	5	-6	0.9
NC(N)=[N+]1CCc2ccccc2C1	.	1	.	.	.	.
Cn1c(SCc2ccccc2)nnc1-c1ccncc1	5	-10	8	-1	8	0.9
N#C/C(=C\c1ccc(O)c(O)c1)C(=O)NCCCNC(=O)/C(C#N)=C/c1ccc(O)c(O)c1	.	81*	.	.	.	.
Cc1ccc(S(=O)(=O)N2CCC(C(=O)OC(C)C(=O)NCc3ccc4c(c3)OCO4)CC2)cc1 (stereo not drawn)	4	-4	1	1	9	1
C(=N\c1nc2ccccc2n1CCN1CCCCC1)/c1ccc2c(c1)OCO2	8	-2	13	-1	7	1
CCCc1nc(SCC(=O)N2CCCC2)c2ccccc2n1	0	-1	2	17*	5	1
CC(CCc1ccc(O)cc1)NCCc1ccc(O)c(O)c1 (stereo not drawn)	.	61*	.	.	.	.
CC(=NCc1ccco1)c1c(C)[nH]n(-c2nc3ccccc3s2)c1=O	-20	-2	-29	20*	0	1
CC(C)c1nnc(NC(=O)c2c(O)c3cccc4c3n(c2=O)CCC4)s1	4	0	46*	-2	-9	0.9
C/C=C1\C(=O)CC2C3CCC4=CC(=O)CC[C@]4(C)C3CC[C@]12C (stereo partly drawn)	.	-4	.	.	.	.
COc1cc(NC(=O)C2CC(c3cccc(OC)c3OC)=NO2)cc(OC)c1OC (stereo not drawn)	4	-1	13	69*	6	1
CCCCCCCCCCCCC/C=C/C(O)C(N)CO (stereo not drawn)	.	3	.	.	.	.
CCOC(=O)c1[nH]c2c(c1C)C(=O)CC(c1ccc(OC)c(OC)c1)C2 (stereo not drawn)	.	-5	20	.	-13	0.9
COc1cc(-c2c(C#N)c(N)nc(SCc3ccncc3)c2C#N)cc(OC)c1OC	8	-1	26	13	10	0.8
COc1ccc2noc3c2c1C(=O)c1ccccc1-3	6	39	-1	15	14	0.8
O=C(Nc1nncs1)c1ccc(N2C(=O)C3C4C=CC(C4)C3C2=O)cc1 (stereo not drawn)	6	0	-6	17*	6	1
CCOC(=O)c1c2n(c3ccc(O)cc13)CCC2	.	.	26	.	-4	.
CCOC1(OCC)N=C(N)C2(C#N)C(c3ccc(NC(C)=O)cc3)C12C#N (stereo not drawn)	26*	-8	22	-6	4	1
N#Cc1c(-c2ccco2)nc(SCc2ccc(F)cc2)[nH]c1=O	3	-6	4	33*	2	0.9
